Data: ChEMBL document CHEMBL2034906, “Inhibition of tumor cells interacting with stromal cells by xanthones isolated from a Costa Rican Penicillium sp” (J Nat Prod, 2012)

How the values were obtained:
[1] = Cytotoxicity against human 8226/DOX40 cells after 48 hrs by luminometric analysis in presence of HS5 bone marrow stromal cells; assay type: functional, cell-based
Outline: (§1)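 Tumor cells were co-cultured with HS-5 bone marrow stromal cells. For non-adherent tumors, stroma was seeded overnight, then tumor cells were overlaid and treated the next day. For adherent tumors, stroma and tumor cells were plated together overnight, then treated. Cells received increasing compound concentrations for 48 h. Luciferin was added for 30 min and bioluminescence read. Signal was normalized to the untreated control, in quadruplicate, and IC50 was calculated.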

[2] = test system: RPMI-8226; test: Ratio of IC50 for human RPMI8226 cells in absence of HS5 bone marrow stromal cells to IC50 for human RPMI8226 in presence of HS5 bone marrow stromal cells; assay type: functional
[3] = test system: MDA-MB-231; test: Cytotoxicity against human MDA-MB-231 cells after 48 hrs by luminometric analysis in presence of HS5 bone marrow stromal cells; assay type: functional, cell-based; conditions: MDA-MB-231, 48 h; outline: as §1
[4] = Cytotoxicity against human KMS34 cells after 48 hrs by luminometric analysis; assay type: functional, cell-based; conditions: KMS-34, 48 h
Outline: (§2)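 Tumor cells were cultured without HS-5 stromal cells and treated with increasing compound concentrations for 48 h. Luciferin substrate was added, cultures were incubated 30 min, and bioluminescence was read on a luminometer. Signal was normalized to the non-treated control, with each condition in quadruplicate, and IC50 was calculated.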

[5] = test system: NCI-H929 (Homo sapiens); test: Cytotoxicity against human NCI-H929 cells after 48 hrs by luminometric analysis; conditions: NCI-H929, 48 h
[6] = Cytotoxicity against human Farage cells after 48 hrs by luminometric analysis; assay type: functional, cell-based; outline: as §2
[7] = Cytotoxicity against human OCILY17R cells after 48 hrs by luminometric analysis in presence of HS5 bone marrow stromal cells; assay type: functional, cell-based; outline: as §1
[8] = Cytotoxicity against human OCI-My5 cells after 48 hrs by luminometric analysis in presence of HS5 bone marrow stromal cells; assay type: functional, cell-based; conditions: OCI-My5, 48 h; outline: as §1
[9] = Cytotoxicity against human 8226/DOX40 cells after 48 hrs by luminometric analysis; assay type: functional, cell-based; outline: as §2
[10] = test system: HT; test: Cytotoxicity against human HT cells after 48 hrs by luminometric analysis; assay type: functional, cell-based; outline: as §2
[11] = test system: PC-3; test: Cytotoxicity against human PC3 cells after 48 hrs by luminometric analysis in presence of HS5 bone marrow stromal cells; assay type: functional, cell-based; conditions: PC-3, 48 h; outline: as §1
[12] = Cytotoxicity against human MM1S cells after 48 hrs by luminometric analysis; assay type: functional, cell-based; conditions: MM1.S; outline: as §2
[13] = test system: L-363; test: Cytotoxicity against human L363 cells after 48 hrs by luminometric analysis; assay type: functional, cell-based; conditions: L-363, 48 h; outline: as §2
[14] = test system: PC-3; test: Cytotoxicity against human PC3 cells after 48 hrs by luminometric analysis; assay type: functional, cell-based; conditions: PC-3, 48 h; outline: as §2
[15] = test system: OPM-2; test: Cytotoxicity against human OPM2 cells after 48 hrs by luminometric analysis in presence of HS5 bone marrow stromal cells; assay type: functional, cell-based; conditions: OPM-2, 48 h; outline: as §1
[16] = Cytotoxicity against human HOBIT cells after 48 hrs by luminometric analysis; assay type: cell-based
[17] = Cytotoxicity against human OCI-My5 cells after 48 hrs by luminometric analysis; assay type: functional, cell-based; conditions: OCI-My5, 48 h; outline: as §2
[18] = test system: RPMI-8226; test: Cytotoxicity against human RPMI8226 cells after 48 hrs by luminometric analysis in presence of HS5 bone marrow stromal cells; assay type: functional, cell-based; conditions: RPMI-8226, 48 h; outline: as §1
[19] = Cytotoxicity against human SVGp12 cells after 48 hrs by luminometric analysis; assay type: cell-based; conditions: SVGp12, 48 h
[20] = Cytotoxicity against human THLE3 cells after 48 hrs by luminometric analysis; assay type: cell-based; conditions: THLE3, 48 h
[21] = Cytotoxicity against human MM1S cells after 48 hrs by luminometric analysis in presence of HS5 bone marrow stromal cells; assay type: functional, cell-based; conditions: MM1.S; outline: as §1
[22] = test system: OPM-2; test: Cytotoxicity against human OPM2 cells after 48 hrs by luminometric analysis; assay type: functional, cell-based; conditions: OPM-2, 48 h; outline: as §2
[23] = Cytotoxicity against human KMS34 cells after 48 hrs by luminometric analysis in presence of HS5 bone marrow stromal cells; assay type: functional, cell-based; conditions: KMS-34, 48 h; outline: as §1
[24] = test system: NCI-H929 (Homo sapiens); test: Cytotoxicity against human NCI-H929 cells after 48 hrs by luminometric analysis in presence of HS5 bone marrow stromal cells; conditions: NCI-H929, 48 h
[25] = test system: RPMI-8226; test: Cytotoxicity against human RPMI8226 cells after 48 hrs by luminometric analysis; assay type: functional, cell-based; conditions: RPMI-8226, 48 h; outline: as §2
[26] = test system: MDA-MB-231; test: Cytotoxicity against human MDA-MB-231 cells after 48 hrs by luminometric analysis; assay type: functional, cell-based; conditions: MDA-MB-231, 48 h; outline: as §2
[27] = test system: HT; test: Cytotoxicity against human HT cells after 48 hrs by luminometric analysis in presence of HS5 bone marrow stromal cells; assay type: functional, cell-based; outline: as §1
[28] = Cytotoxicity against human HS5 cells after 48 hrs by luminometric analysis; assay type: cell-based; conditions: HS5, 48 h
[29] = Cytotoxicity against human KU-812F cells after 48 hrs by luminometric analysis in presence of HS5 bone marrow stromal cells; assay type: functional, cell-based; outline: as §1
[30] = Cytotoxicity against human OCILY17R cells after 48 hrs by luminometric analysis; assay type: functional, cell-based; outline: as §2
[31] = Cytotoxicity against human KU-812F cells after 48 hrs by luminometric analysis; assay type: functional, cell-based; outline: as §2
[32] = Cytotoxicity against human Farage cells after 48 hrs by luminometric analysis in presence of HS5 bone marrow stromal cells; assay type: functional, cell-based; outline: as §1
[33] = test system: L-363; test: Cytotoxicity against human L363 cells after 48 hrs by luminometric analysis in presence of HS5 bone marrow stromal cells; assay type: functional, cell-based; conditions: L-363, 48 h; outline: as §1

Compound | IC50 [1] | IC50 [3] | IC50 [5] | IC50 [6] | IC50 [9] | IC50 [10] | IC50 [11] | IC50 [12] | IC50 [14] | IC50 [15] | IC50 [18] | IC50 [21] | IC50 [22] | IC50 [24] | IC50 [25] | IC50 [26] | IC50 [27] | IC50 [29] | IC50 [31] | IC50 [32] | further results
CC(=O)OC[C@]12Oc3ccc(-c4ccc5c(c4O)C(=O)C4=C(O)C[C@@H](C)[C@@H](OC(C)=O)[C@@]4(CO)O5)c(O)c3C(=O)C1=C(O)C[C@@H](C)[C@H]2OC(C)=O [DICERANDROL B] | 2.3 µM | 5.5 µM | 10.2 µM | 1.6 µM | 2.2 µM | 1.2 µM | 14.1 µM | 7.3 µM | 34 µM | 1.5 µM | 1.2 µM | 8 µM | 1.9 µM | 3.4 µM | 2.4 µM | 8.5 µM | 1.3 µM | 3.6 µM | 2.7 µM | 1.3 µM | Ratio IC50 [2]: 2; IC50 [4]: 5.5 µM; IC50 [7]: 5.2 µM; IC50 [8]: 5.7 µM; IC50 [13]: 16.7 µM; IC50 [16]: 9.2 µM; IC50 [17]: 2.8 µM; IC50 [19]: 13.7 µM; IC50 [20]: 10 µM; IC50 [23]: 9.3 µM; IC50 [28]: 13 µM; IC50 [30]: 4.6 µM
CC(=O)OC[C@]12Oc3c(-c4ccc5c(c4O)C(=O)C4=C(O)C[C@@H](C)[C@@H](OC(C)=O)[C@@]4(CO)O5)ccc(O)c3C(=O)C1=C(O)C[C@@H](C)[C@H]2OC(C)=O (relative stereo) | 21.6 µM | 34.2 µM | 54.5 µM | 12.4 µM | 15 µM | 10.8 µM | 66.3 µM | 37.1 µM | 122 µM | 10.5 µM | 8.9 µM | 47.1 µM | 12.7 µM | 35.2 µM | 12.9 µM | 43.4 µM | 9.9 µM | 24.2 µM | 14.6 µM | 10.5 µM | IC50 [4]: 22.6 µM; IC50 [7]: 47.4 µM; IC50 [8]: 47.7 µM; IC50 [13]: 66 µM; IC50 [17]: 18.8 µM; IC50 [23]: 55.6 µM; IC50 [33]: 79.4 µM; IC50 [30]: 31.1 µM
CC(=O)OC[C@]12Oc3cccc(O)c3C(=O)C1=C(O)C[C@@H](C)[C@H]2OC(C)=O (relative stereo) | 24.2 µM | 118 µM | 188 µM | 200 µM | 11.6 µM | 100 µM | 216 µM | 168 µM | 1380 µM | 44.8 µM | 34 µM | 186 µM | 42.8 µM | 94.8 µM | 71.6 µM | 164 µM | 34.9 µM | 95.9 µM | 44.9 µM | 38.7 µM | IC50 [4]: 153 µM; IC50 [7]: 293 µM; IC50 [8]: 384 µM; IC50 [13]: 464 µM; IC50 [17]: 158 µM; IC50 [23]: 199 µM; IC50 [33]: 199 µM; IC50 [30]: 1620 µM
CC(=O)OC[C@]12Oc3ccc(-c4ccc5c(c4O)C(=O)C4=C(O)C[C@@H](C)[C@@H](OC(C)=O)[C@@]4(COC(C)=O)O5)c(O)c3C(=O)C1=C(O)C[C@@H](C)[C@H]2OC(C)=O [DICERANDROL C] | 13.9 µM | 13.3 µM | 10.8 µM | 3.5 µM | 10 µM | 2.1 µM | 45.2 µM | 14.7 µM | 121 µM | 7.5 µM | 2.8 µM | 20.8 µM | 4.8 µM | 5.4 µM | 4.8 µM | 18.1 µM | 4 µM | 14.3 µM | 7.1 µM | 3.3 µM | –
CC(=O)O[C@@H]1[C@H](C)CC(O)=C2C(=O)c3c(ccc(-c4ccc5c(c4O)C(=O)C4=C(O)C[C@@H](C)[C@@H](OC(C)=O)[C@@]4(CO)O5)c3O)O[C@@]21CO [DICERANDROL A] | 36.9 µM | 38.4 µM | 42.5 µM | 15.6 µM | 22.8 µM | – | 71.7 µM | 28.9 µM | 100 µM | – | – | 33.3 µM | – | 22.9 µM | – | 43.3 µM | – | 46.6 µM | 24.6 µM | 14.8 µM | –
